# From ChEMBL document CHEMBL1129987, “Structure-based design of nonpeptidic HIV protease inhibitors: the sulfonamide-substituted cyclooctylpyramones” (J Med Chem, 1997)
# Columns and labels:
# [1] = Median cell culture toxic dose was evaluated against H9 cell line; format: ADME, cell-based; details: human, H9 cells; read-out: CCTD50
# [2] = Half-life was measured after intravenous administration of 2.5 mg/kg of drug in male Dawley rats; format: ADME, organism-based; set-up: dose 2.5 mg/kg, route intravenous; details: Sprague-Dawley, rat, in vivo
# [3] = Maximum time taken by the drug to reach peak concentration after peroral administration of 5.0 mg/kg of drug in male Dawley rats; format: ADME, organism-based; set-up: dose 5 mg/kg, route oral; details: Sprague-Dawley, rat, in vivo, po
# [4] = Total plasma clearance value was obtained after intravenous administration of 2.5 mg/kg of drug in male Dawley rats; format: ADME, organism-based; set-up: dose 2.5 mg/kg, route intravenous; details: Sprague-Dawley, rat
# [5] = system: Human immunodeficiency virus 1; test: Antiviral activity in HIV-1 infected H9 cells; format: functional; details: Human immunodeficiency virus 1, H9; read-out: ED50 (the source's name)
# Summary of the method: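 H9 cells infected with HIV-1 IIIB at MOI about 0.005, spun down (200g, 10 min), resuspended at 8 × 10^5 cells/mL in RPMI Complete and mixed with compound; final DMSO 0.1%, triplicate per concentration. After 5 days at 37 °C in 5% CO2, supernatant p24 antigen was measured by ELISA. ED50 is the drug amount that reduces p24 by 50% versus DMSO drug-free controls.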
# [6] = molecular target: Human immunodeficiency virus type 1 protease (Human immunodeficiency virus 1, UniProt Q72874); test: Binding affinity against HIV-1 protease
# [7] = Apparent volume of distribution was obtained after intravenous administration of 2.5 mg/kg of drug in male Dawley rats; format: ADME, organism-based; set-up: dose 2.5 mg/kg, route intravenous; details: Sprague-Dawley, rat, in vivo, read-out: Vss
# [8] = Oral bioavailability in rat (Sprague-Dawley) (male) (dose 5 mg/kg); format: ADME, organism-based; details: in vivo
# [9] = Maximum concentration was measured after peroral administration of 5.0 mg/kg of drug in male Dawley rats; format: ADME, organism-based; set-up: dose 5 mg/kg, route oral; details: Sprague-Dawley, rat, in vivo, po
# [10] = Half-life was measured after intravenous administration of 4.9 mg/kg of drug in male Beagle dogs; format: ADME, organism-based, Canis lupus familiaris; set-up: dose 4.9 mg/kg, route intravenous; details: dog, in vivo
# [11] = Total plasma clearance value was obtained after intravenous administration of 4.9 mg/kg of drug in male Beagle dogs; format: ADME, organism-based, Canis lupus familiaris; set-up: dose 4.9 mg/kg, route intravenous; details: dog
# [12] = Oral bioavailability in rat (Sprague-Dawley) (male) (dose 5.1 mg/kg p.o.); format: ADME, organism-based; details: in vivo
# [13] = Maximum concentration was measured after peroral administration of 5.1 mg/kg of drug in male Dawley rats; format: ADME, organism-based; set-up: dose 5.1 mg/kg, route oral; details: Sprague-Dawley, rat, in vivo, po
# [14] = Maximum time taken by the drug to reach peak concentration after peroral administration of 10 mg/kg of drug male in male Beagle dogs; format: ADME, organism-based, Canis lupus familiaris; set-up: dose 10 mg/kg, route oral; details: dog, in vivo, po
# Summary of the method: (§1)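 Male beagle dogs received a 10 mg/kg oral dose. tmax is reported as a range. Bioavailability was calculated as %F = (AUCpo/AUCiv) × (doseiv/dosepo) against a separate iv study. Values are mean ± SD, n = 3.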
# [15] = Apparent volume of distribution was obtained after intravenous administration of 4.9 mg/kg of drug in male Beagle dogs; format: ADME, organism-based, Canis lupus familiaris; set-up: dose 4.9 mg/kg, route intravenous; details: dog, in vivo, read-out: Vss
# [16] = Maximum time taken by the drug to reach peak concentration after peroral administration of 5.1 mg/kg of drug male in Dawley rats; format: ADME, organism-based; set-up: dose 5.1 mg/kg, route oral; details: Sprague-Dawley, rat, in vivo, po
# [17] = Oral bioavailability in dog (Beagle) (male) (dose 10 mg/kg p.o.); format: ADME, organism-based, Canis lupus familiaris; details: in vivo; summary of the method: as §1
# [18] = Apparent volume of distribution was obtained after intravenous administration of 5.1 mg/kg of drug in male Dawley rats; format: ADME, organism-based; set-up: dose 5.1 mg/kg, route intravenous; details: Sprague-Dawley, rat, in vivo, read-out: Vss
# [19] = Half-life was measured after intravenous administration of 5.1 mg/kg of drug in male Dawley rats; format: ADME, organism-based; set-up: dose 5.1 mg/kg, route intravenous; details: Sprague-Dawley, rat, in vivo
# [20] = Total plasma clearance value was obtained after intravenous administration of 5.1 mg/kg of drug in male Dawley rats; format: ADME, organism-based; set-up: dose 5.1 mg/kg, route intravenous; details: Sprague-Dawley, rat
# [21] = Total plasma clearance value was obtained after intravenous administration of 2.7 mg/kg of drug in male Dawley rats; format: ADME, organism-based; set-up: dose 2.7 mg/kg, route intravenous; details: Sprague-Dawley, rat
# [22] = Oral bioavailability in rat (Sprague-Dawley) (male) (dose 5.2 mg/kg p.o.); format: ADME, organism-based; details: in vivo
# [23] = Apparent volume of distribution was obtained after intravenous administration of 1.8 mg/kg of drug in male Beagle dogs; format: ADME, organism-based, Canis lupus familiaris; set-up: dose 1.8 mg/kg, route intravenous; details: dog, in vivo, read-out: Vss
# [24] = Total plasma clearance value was obtained after intravenous administration of 1.8 mg/kg of drug in male Beagle dogs; format: ADME, organism-based, Canis lupus familiaris; set-up: dose 1.8 mg/kg, route intravenous; details: dog
# [25] = Maximum time taken by the drug to reach peak concentration after peroral administration of 5.2 mg/kg of drug male in Dawley rats; format: ADME, organism-based; set-up: dose 5.2 mg/kg, route oral; details: Sprague-Dawley, rat, in vivo, po
# [26] = Maximum concentration was measured after peroral administration of 5.2 mg/kg of drug in male Dawley rats; format: ADME, organism-based; set-up: dose 5.2 mg/kg, route oral; details: Sprague-Dawley, rat, in vivo, po
# [27] = Half-life was measured after intravenous administration of 1.8 mg/kg of drug in male Beagle dogs; format: ADME, organism-based, Canis lupus familiaris; set-up: dose 1.8 mg/kg, route intravenous; details: dog, in vivo
# [28] = Apparent volume of distribution was obtained after intravenous administration of 2.7 mg/kg of drug in male Dawley rats; format: ADME, organism-based; set-up: dose 2.7 mg/kg, route intravenous; details: Sprague-Dawley, rat, in vivo, read-out: Vss
# [29] = Half-life was measured after intravenous administration of 2.7 mg/kg of drug in male Dawley rats; format: ADME, organism-based; set-up: dose 2.7 mg/kg, route intravenous; details: Sprague-Dawley, rat, in vivo
# [30] = Maximum concentration was measured after peroral administration of 10 mg/kg of drug in male Beagle dogs; format: ADME, organism-based, Canis lupus familiaris; set-up: dose 10 mg/kg, route oral; details: dog, in vivo, po; summary of the method: as §1
# [31] = (§2) Half-life was measured after intravenous administration of […] mg/kg of drug in male Dawley rats; format: ADME, organism-based; details: male, Sprague-Dawley, rat, in vivo, 2.8 mg/kg
# [32] = (§3) Total plasma clearance value was obtained after intravenous administration of […] mg/kg of drug in male Dawley rats; format: ADME, organism-based; details: male, Sprague-Dawley, rat, plasma, 2.8 mg/kg
# [33] = Maximum time taken by the drug to reach peak concentration after peroral administration of 5.1 mg/kg of drug in male Dawley rats; format: ADME, organism-based; set-up: dose 5.1 mg/kg, route oral; details: Sprague-Dawley, rat, in vivo, po
# [34] = (§4) Apparent volume of distribution was obtained after intravenous administration of 2.8 mg/kg of drug in male Dawley rats; format: ADME, organism-based; set-up: dose 2.8 mg/kg, route intravenous; details: male, Sprague-Dawley, rat, in vivo, read-out: Vss
# [35] = Maximum time taken by the drug to reach peak concentration after peroral administration of 5.2 mg/kg of drug in male Dawley rats; format: ADME, organism-based; set-up: dose 5.2 mg/kg, route oral; details: Sprague-Dawley, rat, in vivo, po
# Rattus norvegicus [36] = test: as §2; format: ADME, organism-based; details: in vivo, 2.8 mg/kg
# Rattus norvegicus [37] = test: as §3; format: ADME, organism-based; details: in vivo, 2.8 mg/kg
# Rattus norvegicus [38] = test: as §4; format: ADME, organism-based; set-up: dose 2.8 mg/kg, route intravenous; details: in vivo
# [39] = Half-life was measured after intravenous administration of 2.6 mg/kg of drug in male Dawley rats; format: ADME, organism-based; set-up: dose 2.6 mg/kg, route intravenous; details: Sprague-Dawley, rat, in vivo
# [40] = Apparent volume of distribution was obtained after intravenous administration of 2.6 mg/kg of drug in male Dawley rats; format: ADME, organism-based; set-up: dose 2.6 mg/kg, route intravenous; details: Sprague-Dawley, rat, in vivo, read-out: Vss
# [41] = Total plasma clearance value was obtained after intravenous administration of 2.6 mg/kg of drug in male Dawley rats; format: ADME, organism-based; set-up: dose 2.6 mg/kg, route intravenous; details: Sprague-Dawley, rat
# [42] = molecular target: Human immunodeficiency virus type 1 protease (Human immunodeficiency virus 1) (UniProt Q72874); test: Percentage inhibition against HIV-1 protease at 1 uM concentration of drug
# [43] = molecular target: Human immunodeficiency virus type 1 protease (Human immunodeficiency virus 1) (UniProt Q72874); test: Percentage inhibition against HIV-1 protease at 1.1 uM concentration of drug
# [44] = molecular target: Human immunodeficiency virus type 1 protease (Human immunodeficiency virus 1) (UniProt Q72874); test: Percentage inhibition against HIV-1 protease at 10 uM concentration of drug
smiles,measurement,setting,value
Cn1cnc(S(=O)(=O)Nc2cccc([C@@H](c3c(O)c4c(oc3=O)CCCCCC4)C3CC3)c2)c1,CC50,[1],> 30000 nM
same,half-life,[2],144 min
same,Tmax,[3],15 min
same,clearance,[4],4.67 mL/min/kg
same,EC50,[5],2100 nM
same,Ki,[6],0.045 nM
same,Vd,[7],0.2 L/kg
same,bioavailability,[8],15%
same,Cmax,[9],0.64 µM
N#Cc1ccc(S(=O)(=O)Nc2cccc(C(c3c(O)c4c(oc3=O)CCCCCC4)C3CC3)c2)cc1 (configuration not stated),half-life,[10],378 min
same,clearance,[11],0.733 mL/min/kg
same,bioavailability,[12],42%
same,Cmax,[13],24 µM
same,CC50,[1],90000 nM
same,half-life,[2],180 min
same,clearance,[4],1.25 mL/min/kg
same,Tmax,[14],30 min
same,Vd,[15],0.085 L/kg
same,EC50,[5],1300 nM
same,Tmax,[16],15 min
same,bioavailability,[17],77%
N#Cc1ccc(S(=O)(=O)Nc2cccc([C@@H](c3c(O)oc4c(c3=O)CCCCCC4)C3CC3)c2)cc1,CC50,[1],> 30000 nM
same,Tmax,[3],30 min
same,Vd,[18],0.12 L/kg
same,half-life,[19],372 min
same,clearance,[20],0.817 mL/min/kg
same,EC50,[5],1200 nM
same,bioavailability,[8],42%
same,Cmax,[9],19 µM
O=c1c2c(oc(O)c1C(c1cccc(NS(=O)(=O)c3ccc(F)cc3)c1)C1CC1)CCCCCC2 (configuration not stated),clearance,[21],0.717 mL/min/kg
same,bioavailability,[22],50%
same,Vd,[23],0.08 L/kg
same,CC50,[1],68000 nM
same,clearance,[24],3.17 mL/min/kg
same,Tmax,[25],15 min
same,Cmax,[26],31 µM
same,half-life,[27],34.2 min
same,Vd,[28],0.16 L/kg
same,half-life,[29],372 min
same,Tmax,[14],30 min
same,Cmax,[30],61 µM
same,EC50,[5],2000 nM
same,Ki,[6],3.1 nM
same,bioavailability,[17],107%
O=c1c2c(oc(O)c1[C@H](c1cccc(NS(=O)(=O)c3ccc(F)cc3)c1)C1CC1)CCCCCC2,bioavailability,[12],58%
same,Cmax,[13],10 µM
same,half-life,[31],132 min
same,CC50,[1],> 30000 nM
same,clearance,[32],1.92 mL/min/kg
same,Tmax,[33],15 min
same,EC50,[5],800 nM
same,Ki,[6],1.4 nM
same,Vd,[34],0.13 L/kg
O=c1c2c(oc(O)c1[C@@H](c1cccc(NS(=O)(=O)c3ccc(F)cc3)c1)C1CC1)CCCCCC2,Tmax,[35],15 min
same,bioavailability,[22],53%
same,T1/2,Rattus norvegicus [36],360 min
same,CC50,[1],> 30000 nM
same,CL,Rattus norvegicus [37],0.067 mL/min/kg
same,Cmax,[26],24 µM
same,EC50,[5],> 10000 nM
same,Ki,[6],2.1 nM
same,Vss,Rattus norvegicus [38],0.15 L/kg
N#Cc1ccc(S(=O)(=O)Nc2cccc([C@H](c3c(O)oc4c(c3=O)CCCCCC4)C3CC3)c2)cc1,CC50,[1],> 30000 nM
same,Tmax,[3],15 min
same,half-life,[39],450 min
same,EC50,[5],8300 nM
same,bioavailability,[8],31%
same,Vd,[40],0.15 L/kg
same,clearance,[41],0.933 mL/min/kg
same,Cmax,[9],13 µM
O=c1c2c(oc(O)c1[C@H](c1cccc(NS(=O)(=O)c3cccc4cccnc34)c1)C1CC1)CCCCCC2,CC50,[1],> 30000 nM
same,half-life,[2],108 min
same,Tmax,[3],15 min
same,clearance,[4],2.83 mL/min/kg
same,EC50,[5],1300 nM
same,Ki,[6],0.4 nM
same,Vd,[7],0.15 L/kg
same,bioavailability,[8],34%
same,Cmax,[9],6.2 µM
O=c1c2c(oc(O)c1C(c1cccc(N(S(=O)(=O)c3ccccc3)S(=O)(=O)c3ccccc3)c1)C1CC1)CCCCCC2 (configuration not stated),inhibition,[42],10%
O=c1c2c(oc(O)c1C(c1cccc(N(Cc3ccccc3)S(=O)(=O)c3ccccc3)c1)C1CC1)CCCCCC2 (configuration not stated),inhibition,[43],< 10%
same,inhibition,[44],< 10%
